Columns and labels:
[1] = target: T1, Sodium-dependent dopamine transporter (Rattus norvegicus, UniProt P23977); assay: Inhibition of [3H]dopamine uptake in rat caudate putamen tissue.; format: functional, tissue-based
Procedure, shortened: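 Rat caudate putamen chopped into 225 µm slices, in oxygenated Krebs-HEPES at 37 °C. Stopped with ice-cold buffer and filtered; accumulated label extracted in methanol/HCl and counted by scintillation. Specific uptake; IC50 by linear regression on the linear portion of the concentration–response curve.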

[2] = target: T1, Sodium-dependent dopamine transporter; assay: Displacement of [3H]WIN-35428 binding to the dopamine transporter in rat caudate putamen tissue.; format: tissue-based

T1 sequence (P23977 whole entry): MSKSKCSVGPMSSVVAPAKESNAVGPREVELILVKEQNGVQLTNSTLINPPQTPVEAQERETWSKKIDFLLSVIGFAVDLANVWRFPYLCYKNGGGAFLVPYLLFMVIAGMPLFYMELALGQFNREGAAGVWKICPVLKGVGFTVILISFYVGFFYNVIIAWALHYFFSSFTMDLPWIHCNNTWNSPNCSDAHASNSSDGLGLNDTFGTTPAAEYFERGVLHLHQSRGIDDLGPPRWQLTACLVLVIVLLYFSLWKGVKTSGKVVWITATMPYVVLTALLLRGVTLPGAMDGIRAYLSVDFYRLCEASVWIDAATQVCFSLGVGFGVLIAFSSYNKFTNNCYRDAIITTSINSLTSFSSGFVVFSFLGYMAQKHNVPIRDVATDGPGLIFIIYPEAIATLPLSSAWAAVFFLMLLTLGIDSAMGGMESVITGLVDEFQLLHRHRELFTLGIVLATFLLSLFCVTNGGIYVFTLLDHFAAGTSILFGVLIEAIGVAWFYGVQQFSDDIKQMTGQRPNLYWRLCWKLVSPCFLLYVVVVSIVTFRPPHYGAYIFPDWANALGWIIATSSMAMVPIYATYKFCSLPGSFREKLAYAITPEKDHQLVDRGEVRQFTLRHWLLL

Row | Structure (SMILES) | IC50 [1] | Ki [2]
1 | CN1[C@@H]2CC[C@H]1C[C@@H](OC(c1ccc(F)cc1)c1cccc(C(F)(F)F)c1)C2 (stereo not given in full) | 182 nM | 88.1 nM
2 | CN1[C@@H]2CC[C@H]1C[C@@H](OC(c1ccc(F)cc1)c1ccc(Br)cc1)C2 (stereo not given in full) | 27.2 nM | 15.2 nM
3 | CN1[C@@H]2CC[C@H]1C[C@@H](OC(c1ccccc1)c1ccc(F)c(F)c1)C2 (stereo not given in full) | 181 nM | 27.9 nM
4 | Cc1cccc(C(O[C@H]2C[C@H]3CC[C@@H](C2)N3C)c2ccc(F)cc2)c1 (stereo not given in full) | 108 nM | 30.9 nM
5 | CN1[C@@H]2CC[C@H]1C[C@@H](OC(c1ccccc1)c1cccc([N+](=O)[O-])c1)C2 (stereo not given in full) | 795 nM | 187 nM
6 | CN1[C@@H]2CC[C@H]1C[C@@H](OC(c1ccc(F)cc1)c1cccc(Cl)c1)C2 (stereo not given in full) | 123 nM | 23.4 nM
7 | CN1[C@@H]2CC[C@H]1C[C@@H](OC(c1ccc(F)cc1)c1cccc(Br)c1)C2 (stereo not given in full) | 179 nM | 38.2 nM
8 | CN1[C@@H]2CC[C@H]1C[C@@H](OC(c1ccccc1)c1cccc(Br)c1)C2 (stereo not given in full) | 104 nM | 27 nM
9 | Cc1cccc(C(O[C@H]2C[C@H]3CC[C@@H](C2)N3C)c2ccccc2)c1 (stereo not given in full) | 226 nM | 78 nM
10 | CN1[C@@H]2CC[C@H]1C[C@@H](OC(c1ccccc1)c1ccccc1Cl)C2 (stereo not given in full) | 977 nM | –
11 | CN1[C@@H]2CC[C@H]1C[C@@H](OC(c1ccc(F)cc1)c1cccc(F)c1)C2 (stereo not given in full) | 139 nM | –
